In ChEMBL document CHEMBL1135197, “The synthesis and biological evaluation of a series of potent dual inhibitors of farnesyl and geranyl-Geranyl protein transferases” (Bioorg Med Chem Lett, 2002):
Several values for one entry are separate records, joined by “and”; a condition that tells them apart may be missing. Identical values can stand only once.

Key:
[1] = target: T1, Geranylgeranyl transferase type I (Homo sapiens, UniProt P49354+P53609); assay: Inhibition of geranylgeranylation of the C-terminal CAAX sequence of Rap 1a in PSN-1 cells; type: functional, cell-based
In short: (§1)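 PSN-1 cells; the read-out is inhibition of geranylgeranylation at the C-terminal CAAX sequence of Rap 1a, reported as EC50. Values are the mean of at least two determinations.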

[2] = target: T2, Protein farnesyltransferase (Homo sapiens, UniProt P49354+P49356); assay: The concentration required to displace 50% of a highly potent radiolabeled FPTase inhibitor; type: protein-complex assay
[3] = target: T2, Protein farnesyltransferase; assay: Inhibitor of Farnesyl protein transferase (FTPase) required to reduce radiolabel [1-3H] incorporation by 50%; type: protein-complex assay
In short: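 Purified recombinant FPTase transfers [1-3H]FPP onto a recombinant protein substrate carrying the K-ras C-terminus. IC50 is the inhibitor concentration that lowers radiolabel incorporation by 50% relative to uninhibited controls. Values are the mean of at least two determinations.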

[4] = target: T1, Geranylgeranyl transferase type I; assay: (§2) Inhibition of [1-3H]-GGPP incorporation into biotinylated K4B-Ras peptide by geranylgeranyl transferase in the presence of 5 mM ATP; type: protein-complex assay
In short: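 Scintillation proximity assay: GGPTase reaction of [1-3H]GGPP with a biotinylated peptide of the K4B-Ras C-terminus at several inhibitor concentrations. IC50 is the concentration cutting radiolabel incorporation by 50% relative to uninhibited controls. Values are the mean of at least two determinations.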

[5] = target: T1, Geranylgeranyl transferase type I; assay: as §2; type: protein-complex assay; remark: listed apart in the source
In short: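 Scintillation proximity assay: GGPTase reaction of [1-3H]GGPP with a biotinylated peptide of the K4B-Ras C-terminus at several inhibitor concentrations. Values are the mean of at least two determinations.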

[6] = target: T2, Protein farnesyltransferase; assay: Displacement of radiolabeled farnesyl transferase inhibitor; type: protein-complex assay
[7] = target: T1, Geranylgeranyl transferase type I; assay: Inhibition of geranylgeranylation of C-terminal CAAX sequence of Rap 1a in PSN-1 cells; type: functional, cell-based; in short: as §1
[8] = target: T2, Protein farnesyltransferase; assay: Inhibition of Farnesyl protein transferase radiolabel [1-3H] incorporation; type: protein-complex assay

Row | Compound | EC50 [1] | IC50 [2] | IC50 [3] | IC50 [4] | IC50 [5] | IC50 [6] | EC50 [7] | IC50 [8]
1 | N#Cc1ccc(Cn2cncc2CN2CCN(C(=O)OCc3ccccc3CC(F)(F)F)CC2)cc1 | 0.05 µM | 0.00085 µM | 0.0025 µM | 0.00482 µM | – | – | – | –
2 | N#Cc1ccc(Cn2cncc2CN2CCN(C(=O)OCc3ccc4c(c3)OCO4)CC2)cc1 | – | – | 0.102 µM | 0.121 µM | – | – | – | –
3 | Cc1cccc(COC(=O)N2CCN(Cc3cncn3Cc3ccc(C#N)cc3)CC2)c1 | – | 0.166 µM | 0.034 µM | 0.076 µM | – | – | – | –
4 | N#Cc1ccc(Cn2cncc2CN2CCN(C(=O)OCc3ccccc3Cl)CC2)cc1 | – | 0.00795 µM | 0.0068 µM | 0.00068 µM | – | – | – | –
5 | COc1ncccc1COC(=O)N1CCN(Cc2cncn2Cc2ccc(C#N)cc2)CC1 | – | 0.013 µM | 0.018 µM | 0.048 µM | – | – | – | –
6 | COCc1ccccc1COC(=O)N1CCN(Cc2cnc(C)n2Cc2ccc(C#N)cc2)CC1 | – | – | – | – | 0.178 µM | 0.00317 µM | 0.68 µM | 0.017 µM
7 | COCc1ccccc1COC(=O)N1CCN(Cc2cncn2Cc2ccc(C#N)cc2)CC1 | – | 0.0091 µM | 0.0061 µM | 0.00032 µM | – | – | – | –
8 | Cc1ncc(CN2CCN(C(=O)OCc3ccccc3OC(F)(F)F)CC2)n1Cc1ccc(C#N)cc1 | – | – | – | – | 0.053 µM | 0.00034 µM | 0.66 µM | 0.00033 µM
9 | N#Cc1ccc(Cn2cncc2CN2CCN(C(=O)OCc3ccccc3OC(F)(F)F)CC2)cc1 | 0.018 µM | 0.0022 µM | 0.00036 µM | 0.00016 µM | – | – | – | –
10 | CCOc1ccccc1COC(=O)N1CCN(Cc2cnc(C)n2Cc2ccc(C#N)cc2)CC1 | – | 0.00113 µM | 0.0015 µM | 0.08 µM | – | – | – | –
11 | Cc1ncc(CN2CCN(C(=O)OCc3ccccc3)CC2)n1Cc1ccc(C#N)cc1 | – | – | 0.019 µM | 0.789 µM | – | – | – | –
12 | CCOc1ncccc1COC(=O)N1CCN(Cc2cncn2Cc2ccc(C#N)cc2)CC1 | – | 0.00867 µM | 0.005 µM | 0.0087 µM | – | – | – | –
13 | N#Cc1ccc(Cn2cncc2CN2CCN(C(=O)OCc3cccc(OC(F)(F)F)c3)CC2)cc1 | – | 0.0121 µM | 0.0134 µM | 0.074 µM | – | – | – | –
14 | Cc1ccccc1COC(=O)N1CCN(Cc2cncn2Cc2ccc(C#N)cc2)CC1 | – | 0.0629 µM | 0.0064 µM | – | 0.0091 µM | – | – | –
15 | COc1ccccc1COC(=O)N1CCN(Cc2cncn2Cc2ccc(C#N)cc2)CC1 | – | 0.004 µM and 0.027 µM | 0.0031 µM | 0.00084 µM | – | – | – | –
16 | CS(=O)(=O)c1ccccc1COC(=O)N1CCN(Cc2cncn2Cc2ccc(C#N)cc2)CC1 | – | – | 0.099 µM | 0.018 µM | – | – | – | –
17 | CCOc1ccccc1COC(=O)N1CCN(Cc2cncn2Cc2ccc(C#N)cc2)CC1 | 0.071 µM | 0.00452 µM | 0.0016 µM | 0.00032 µM | – | – | – | –
18 | N#Cc1ccc(Cn2cncc2CN2CCN(C(=O)OCc3cccc4c3OCO4)CC2)cc1 | – | 0.0109 µM | 0.0155 µM | 0.0198 µM | – | – | – | –
